B1: Osa-1-4 twister ribozyme (parent)
chain: CCGCCUAACACUGCCAAUGCCGGUCCCAAGCCCGGAUAAAAGUGGAGGGGGCGG

In the series the parent is B1. Nature of the series: self-cleavage, relative activity (ratio to wild type); higher = more cleavage; co-transcriptional. A digest of the protocol:
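A DNA template was synthesised for a 54-nucleotide twister ribozyme from Oryza sativa, with 97 % wild-type base and 1 % of each other base at each of the 48 positions downstream of the cleavage site. The ribozyme cleaved itself co-transcriptionally during 2 h of in vitro transcription at 37 °C. Reverse transcription with a template-switching oligonucleotide, PCR amplification and deep sequencing followed, and cleavage status came from reads with or without upstream sequence. Relative activity is the fraction cleaved normalised to wild type.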
Take C20U C9U: the self-cleavage is 0.68. As for C20U C9A, the self-cleavage turned out to be 0.38. With C20A C26U, the self-cleavage came to 0.87.

Consider C20A C26G, for which the self-cleavage came out at 0.08. In the case of C20A C26A, the self-cleavage is 0.08. Consider C20A U43G, for which the self-cleavage was determined as 0.71. Turning to C20A U43C, the self-cleavage was found to be 0.58. For C20A U43A, the self-cleavage worked out at 0.77. For the variant C20G G42C, the self-cleavage is 0.04. Consider C20G G42A, for which the self-cleavage was found to be 0.07.

For the variant C20G G42U, the self-cleavage came out at 0.02.

C20A C33U: the self-cleavage turned out to be 0.76.

As for C20A C33A, the self-cleavage amounted to 0.08. In the case of C20A C33G, the self-cleavage is 0.05. C20U C26G: the self-cleavage stood at 0.24. The figure for C20U C26A is 0.08; for C20U C26U it is 0.92; for C20U G23A it is 0.27. In the case of C20U G23C it was 0.05; in that of C20U G23U, 0.13. As for C20G C9U, the self-cleavage is 0.05.

Take C20G C9A: the self-cleavage came out at 0.05. In the case of C20G C9G, the self-cleavage was 0.1. Turning to G19U G42U, the self-cleavage was 0.04. The figure for G19U G42A is 0.06.

As for G19U G42C, the self-cleavage amounted to 0.06.

Consider G19U U43A, for which the self-cleavage came to 0.11. As for G19U U43C, the self-cleavage was found to be 0.07.

Regarding G19U U43G, the self-cleavage stood at 0.09. Turning to C20A U12C, the self-cleavage was found to be 0.57. With C20A U12G, the self-cleavage was 0.71. On to C20A U12A, for which the self-cleavage amounted to 0.82.

For C20A C21G, the self-cleavage was 0.12. With C20A C21U, the self-cleavage is 0.86.

For the variant C20A C21A, the self-cleavage turned out to be 0.78.

In the case of C20A G30U, the self-cleavage turned out to be 0.03. C20A G30C: the self-cleavage stood at 0.04. C20A G30A: the self-cleavage is 0.04. In the case of C20A C9U, the self-cleavage is 0.53. In the case of C20A C9G it was 0.68. As for C20A C9A, the self-cleavage stood at 0.29.

In the case of C20A C52U, the self-cleavage was found to be 0.82.

On to C20A C52A, for which the self-cleavage turned out to be 0.8. Regarding C20A C52G, the self-cleavage is 0.79. Turning to G19U G49U, the self-cleavage amounted to 0.03. On to G19U G49C, for which the self-cleavage worked out at 0.04. G19U G49A: the self-cleavage stood at 0.04. With C20G G34C, the self-cleavage is 0.08.

For the variant C20G G34A, the self-cleavage came to 0.08. Turning to C20G G34U, the self-cleavage is 0.06.

For C20U G50C, the self-cleavage is 0.87. For C20U G50A, the self-cleavage was found to be 0.92. For the variant C20U G50U, the self-cleavage was determined as 0.95. As to C20G C25G, the self-cleavage amounted to 0.06.

On to C20G C25U, for which the self-cleavage stood at 0.21. The figure for C20G C25A is 0.06. Consider C20G U12G, for which the self-cleavage was found to be 0.04. In the case of C20G U12A, the self-cleavage was determined as 0.09. Take C20G U12C: the self-cleavage worked out at 0.07. As for G19U G44C, the self-cleavage was 0.34.

For G19U G44A, the self-cleavage was 0.1. With G19U G44U, the self-cleavage came to 0.19. Take G19U U37C: the self-cleavage came out at 0.84.

G19U U37A: the self-cleavage is 0.15. In the case of G19U U37G, the self-cleavage was determined as 0.53. The figure for C20A C27A is 0.34; for C20A C27G it is 0.09. In the case of C20A C27U it was 0.31; in that of C20U U18G, 0.82. With C20U U18C, the self-cleavage is 0.87.

Take C20U U18A: the self-cleavage is 0.86. Take C20A U37A: the self-cleavage came out at 0.83.

As to C20A U37C, the self-cleavage worked out at 0.88. C20A U37G: the self-cleavage was 0.89.

As for C20G G44U, the self-cleavage was 0.07.

With C20G G44A, the self-cleavage was 0.08.

On to C20G G44C, for which the self-cleavage came to 0.06. On to C20G G53A, for which the self-cleavage amounted to 0.06. In the case of C20G G53C it was 0.03; in that of C20G G53U, 0.04; in that of C20A G44C, 0.76. C20A G44U: the self-cleavage amounted to 0.78. Take C20A G44A: the self-cleavage came out at 0.75. For the variant C20U G34C, the self-cleavage was found to be 0.31. For the variant C20U G34A, the self-cleavage was found to be 0.95. For the variant C20U G34U, the self-cleavage was found to be 0.82. On to C20A G35U, for which the self-cleavage was 0.94.

Take C20A G35C: the self-cleavage was determined as 0.9. For the variant C20A G35A, the self-cleavage worked out at 0.88.

With C20G G35U, the self-cleavage stood at 0.27. Consider C20G G35A, for which the self-cleavage came to 0.27. As for C20G G35C, the self-cleavage was found to be 0.28. Turning to C20G C21A, the self-cleavage was found to be 0.46. In the case of C20G C21U it was 0.29; in that of C20G C21G, 0.24. Regarding G19U G48U, the self-cleavage was determined as 0.04. G19U G48C: the self-cleavage was 0.03. Take G19U G48A: the self-cleavage was determined as 0.04.

For C20U G51C, the self-cleavage turned out to be 0.11. Take C20U G51U: the self-cleavage worked out at 0.63. For C20U G51A, the self-cleavage was determined as 0.85. The figure for C20U G48A is 0.1; for C20U G48U it is 0.1. The figure for C20U G48C is 0.1; for C20A U24A it is 0.37. On to C20A U24G, for which the self-cleavage is 0.06. As for C20A U24C, the self-cleavage was found to be 0.17.

As for C20U G45A, the self-cleavage came out at 0.35. The figure for C20U G45U is 0.14. In the case of C20U G45C it was 0.06; in that of C20A G23U, 0.1; in that of C20A G23A, 0.18. Consider C20A G23C, for which the self-cleavage came out at 0.03. In the case of C20G G22C it was 0.05.

For the variant C20G G22A, the self-cleavage worked out at 0.08. Take C20G G22U: the self-cleavage stood at 0.09. As to C20G G50A, the self-cleavage is 0.23. In the case of C20G G50C it was 0.06; in that of C20G G50U, 0.09. As for G19U U24A, the self-cleavage was determined as 0.05. G19U U24C: the self-cleavage was 0.07. Take G19U U24G: the self-cleavage was 0.07. On to C20G G49U, for which the self-cleavage was determined as 0.04. As for C20G G49C, the self-cleavage was 0.03. The figure for C20G G49A is 0.05; for C20A G49C it is 0.06. With C20A G49A, the self-cleavage turned out to be 0.2.

As to C20A G49U, the self-cleavage came out at 0.16. The figure for C20G G51A is 0.09; for C20G G51U it is 0.06. With C20G G51C, the self-cleavage amounted to 0.03.

In the case of C20G G45U, the self-cleavage came to 0.02. In the case of C20G G45C, the self-cleavage was 0.03. Consider C20G G45A, for which the self-cleavage was found to be 0.04. As to G19U G34U, the self-cleavage was determined as 0.3. As to G19U G34C, the self-cleavage worked out at 0.2. As for G19U G34A, the self-cleavage was 0.52.

Turning to C20A U18A, the self-cleavage came out at 0.6. As to C20A U18C, the self-cleavage was determined as 0.83. As to C20A U18G, the self-cleavage came out at 0.67. For C20U G44U, the self-cleavage was 0.87. For the variant C20U G44A, the self-cleavage worked out at 0.87. On to C20U G44C, for which the self-cleavage came to 0.88. With C20A G53U, the self-cleavage was 0.42. As to C20A G53C, the self-cleavage is 0.1.

As to C20A G53A, the self-cleavage was determined as 0.67. For C20A G22C, the self-cleavage was found to be 0.07.

As to C20A G22A, the self-cleavage was 0.39. Take C20A G22U: the self-cleavage amounted to 0.53. The figure for C20G C32U is 0.03; for C20G C32A it is 0.03. On to C20G C32G, for which the self-cleavage came to 0.06.

For C20G C27U, the self-cleavage turned out to be 0.05.

C20G C27A: the self-cleavage was found to be 0.04.

Regarding C20G C27G, the self-cleavage came to 0.05. Regarding C20G U24A, the self-cleavage worked out at 0.07.

With C20G U24C, the self-cleavage came to 0.11.

On to C20G U24G, for which the self-cleavage was 0.05. As to C20G C31G, the self-cleavage came out at 0.09. The figure for C20G C31A is 0.02.

Regarding C20G C31U, the self-cleavage was 0.07. On to C20A C32A, for which the self-cleavage stood at 0.07. As for C20A C32G, the self-cleavage amounted to 0.05. For the variant C20A C32U, the self-cleavage came to 0.08. Take C20G C52A: the self-cleavage was 0.08. As for C20G C52U, the self-cleavage came to 0.17.

Turning to C20G C52G, the self-cleavage amounted to 0.11.

The values above are taken from the RNAGym collection of RNA variant scans (doi:10.1002/anie.201605470).
